Experimental data: ChEMBL document CHEMBL4373735, “N-alkyl-hydroxybenzoyl anilide hydroxamates as dual inhibitors of HDAC and HSP90, downregulating IFN-γ induced PD-L1 expression” (Eur J Med Chem, 2020)
Calls of active or inactive are those of the source. The rule behind the calls is not given here.

Experiments:
NCI-H1975 [1] = assay: Induction of apoptosis in human NCI-H1975 cells assessed as activation of caspase 3 at 0.1 to 3 uM measured after 48 hrs immunoblot analysis; assay type: functional, cell-based
Summary of the method: (§1)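 H1975 cells cultured with compound at the indicated concentrations for 48 h, then immunoblotted with the indicated antibodies. Lysis buffer was ice-cold RIPA-type with phosphatase and protease inhibitors, 30 min on ice. Proteins separated on 8-15% SDS-PAGE, transferred to PVDF, primary antibody overnight at 4°C, HRP secondary 1 h at room temperature, ECL detection.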

A549 = assay: Antiproliferative activity against human A549 cells assessed as cell growth inhibition after 48 hrs by sulforhodamine B assay; assay type: functional; conditions: Homo sapiens, A549, 48 h
Summary of the method: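 Cells seeded at 5000/well overnight; baseline plate fixed with 10% TCA at time of compound addition (T0). Treated with DMSO or graded doses for 48 h, fixed with 10% TCA, stained with 0.4% (w/v) SRB in 1% acetic acid, washed with 1% acetic acid, dye solubilised in 10 mM Trizma base, absorbance at 515 nm. GI50 from T0-corrected growth; at least three independent experiments, SD reported.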

HCT-116 = assay: cells; assay type: functional; conditions: Homo sapiens, HCT-116, 48 h
NCI-H1975 [2] = assay: cells; assay type: functional; conditions: Homo sapiens, NCI-H1975, 48 h
Histone deacetylase = assay type: cell-based, Homo sapiens; conditions: hela
[3] = target: Heat shock protein HSP 90-alpha (Homo sapiens, UniProt P07900); assay: Inhibition of FITC-geldanamycin binding to recombinant human full-length C-terminal His-tagged HSP90alpha expressed in Escherichia coli after 3 hrs by fluorescence polarization assay
Histone deacetylase 1 = Histone deacetylase 1 (Homo sapiens, UniProt Q13547); assay: Inhibition of recombinant full length human FLAG/His-tagged HDAC1 (1 to 482 residues) expressed in baculovirus infected insect cells using RHK-K(Ac)-AMC as substrate measured after 60 mins by fluorimetric assay
Summary of the method: (§2)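 Isoform assays run by an outside contractor. […] Trichostatin A tested in parallel the same way as control.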

Histone deacetylase 3 = Histone deacetylase 3 (Homo sapiens, UniProt O15379); assay: Inhibition of human recombinant full length C-terminal His-tagged HDAC3 (1 to 428 residues) expressed in baculovirus infected insect cells using RHK-K(Ac)-AMC as substrate after 60 mins by fluorimetry analysis; summary of the method: as §2
Histone deacetylase 4 = Histone deacetylase 4 (Homo sapiens, UniProt P56524); assay: Inhibition of recombinant N-terminal GST-tagged and C-terminal His-tagged human HDAC4 expressed in baculovirus infected insect cells using RHK-K(Ac)-AMC as substrate after 60 mins by fluorimetry analysis; summary of the method: as §2
Histone deacetylase 5 = Histone deacetylase 5 (Homo sapiens, UniProt Q9UQL6); assay: Inhibition of recombinant human C-terminal His-fusion tagged HDAC5 (657 to 1123 residues) expressed in baculovirus infected insect cells using Boc-K(Ac)-AMC as substrate after 60 mins by fluorimetry analysis; summary of the method: as §2
Histone deacetylase 7 = Histone deacetylase 7 (Homo sapiens, UniProt Q8WUI4); assay: Inhibition of recombinant human N-terminal GST-tagged HDAC7 (518 to 991 residues) expressed in baculovirus infected insect cells using Boc-K(Ac)-AMC as substrate after 90 mins by fluorimetry analysis; summary of the method: as §2
Histone deacetylase 9 = Histone deacetylase 9 (Homo sapiens, UniProt Q9UKV0); assay: Inhibition of human HDAC9 using (Boc-Lys(trifluoroacetyl)-AMC) as substrate by fluorescence assay; summary of the method: as §2
Histone deacetylase 11 = Histone deacetylase 11 (Homo sapiens, UniProt Q96DB2); assay: Inhibition of human recombinant N-terminal Streptavidin2-tagged HDAC11 (1 to 347 residues) expressed in baculovirus infected insect cells using Boc-Lys(TFA)-AMC as substrate after 60 mins by fluorescence assay; summary of the method: as §2
[4] = target: NAD-dependent protein deacetylase sirtuin-1 (Homo sapiens, UniProt Q96EB6); assay: Inhibition of human recombinant N-terminal His-tagged SIRT1 (1 to 747 residues) expressed in Escherichia coli using Ac-RHK-K(Ac)-AMC as substrate after 30 mins in presence of NAD+ by fluorimetry analysis; summary of the method: as §2
[5] = target: T1, Heat shock protein HSP90 (Homo sapiens) (UniProt P07900+P08238); assay: Inhibition of HSP90 in human H1975 cells assessed as induction of HSP70 expression by Western blot analysis; assay type: cell-based
Summary of the method: (§3)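 H1975 cells given DMSO or 0.1-3 μM compound for 24 h, or 1 μM for varying times. HSP70 and HSP90 client proteins detected by Western blot of whole-cell lysates, with GAPDH as internal control. Repeated in at least three independent experiments.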

[6] = target: T1, Heat shock protein HSP90 (Homo sapiens); assay: Inhibition of HSP90 in human H1975 cells assessed as downregulation of EGFR protein level by Western blot analysis; assay type: cell-based; summary of the method: as §3
[7] = target: T1, Heat shock protein HSP90 (Homo sapiens); assay: Inhibition of HSP90 in human H1975 cells assessed as downregulation of SRC protein level by Western blot analysis; assay type: cell-based; summary of the method: as §3
[8] = target: T1, Heat shock protein HSP90 (Homo sapiens); assay: Inhibition of HSP90 in human H1975 cells assessed as downregulation of FAK protein level by Western blot analysis; assay type: cell-based; summary of the method: as §3
[9] = target: T1, Heat shock protein HSP90 (Homo sapiens); assay: Inhibition of HSP90 in human H1975 cells assessed as downregulation of Rb protein level by Western blot analysis; assay type: cell-based; summary of the method: as §3
NCI-H1975 [10] = assay: Cell cycle arrest in human NCI-H1975 cells assessed as increase in accumulation at sub-G1 phase at 0.1 to 3 uM after 48 hrs by propidium iodide/RNase staining based FACScan flow cytometry analysis; assay type: functional
Summary of the method: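 H1975 cells seeded at 2.5×10^5/well, left overnight, then exposed to DMSO or compound at several concentrations for 48 h. Washed in PBS, fixed in ice-cold 70% ethanol at -20 °C overnight, stained with propidium iodide 80 ug/ml plus 0.1% Triton X-100 and RNase A 100 ug/ml in PBS. DNA content read by FACScan.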

NCI-H1975 [11] = assay: Induction of apoptosis in human NCI-H1975 cells assessed as activation of caspase 8 at 0.1 to 3 uM measured after 48 hrs immunoblot analysis; assay type: functional, cell-based; summary of the method: as §1
NCI-H1975 [12] = assay: Induction of apoptosis in human NCI-H1975 cells assessed as activation of caspase 9 at 0.1 to 3 uM measured after 48 hrs immunoblot analysis; assay type: functional, cell-based; summary of the method: as §1
NCI-H1975 [13] = assay: Induction of apoptosis in human NCI-H1975 cells assessed as activation of PARP at 0.1 to 3 uM measured after 48 hrs immunoblot analysis; assay type: functional, cell-based; summary of the method: as §1
NCI-H1975 [14] = assay: Induction of apoptosis in human NCI-H1975 cells assessed as activation of gamma H2AX at 0.1 to 3 uM measured after 48 hrs immunoblot analysis; assay type: functional, cell-based; summary of the method: as §1
NCI-H1975 [15] = assay: Inhibition of PD-L1 cell surface expression in IFNgamma-stimulated human NCI-H1975 cells at 0.74 uM after 48 hrs by FITC staining based FACScan flow cytometry analysis; assay type: functional
Summary of the method: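 Cells seeded at 3.2×10^5/well and treated with IFN-γ 20 ng/ml with or without compound for 48 h. Then 3×10^5 cells stained with mouse anti-PD-L1 5 µg/ml for 1 h, followed by FITC goat anti-mouse IgG for 1 h, in PBS/0.05% BSA. FITC mean fluorescence intensity measured by FACScan and expressed relative to untreated cells. Mean ± S.D. of three independent experiments.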

Histone deacetylase 11, sequence (Q96DB2 whole entry, the tested form may be a part): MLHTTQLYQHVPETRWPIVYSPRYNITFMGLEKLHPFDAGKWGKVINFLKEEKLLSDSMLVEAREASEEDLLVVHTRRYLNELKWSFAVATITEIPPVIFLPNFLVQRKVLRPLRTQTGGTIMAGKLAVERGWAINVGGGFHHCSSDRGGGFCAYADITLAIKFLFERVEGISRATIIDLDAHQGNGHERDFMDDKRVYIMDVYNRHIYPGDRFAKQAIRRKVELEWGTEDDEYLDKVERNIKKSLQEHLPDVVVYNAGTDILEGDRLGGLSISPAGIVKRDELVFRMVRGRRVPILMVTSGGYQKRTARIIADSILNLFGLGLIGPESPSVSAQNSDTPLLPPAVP
Histone deacetylase 4, sequence (P56524 whole entry, the tested form may be a part): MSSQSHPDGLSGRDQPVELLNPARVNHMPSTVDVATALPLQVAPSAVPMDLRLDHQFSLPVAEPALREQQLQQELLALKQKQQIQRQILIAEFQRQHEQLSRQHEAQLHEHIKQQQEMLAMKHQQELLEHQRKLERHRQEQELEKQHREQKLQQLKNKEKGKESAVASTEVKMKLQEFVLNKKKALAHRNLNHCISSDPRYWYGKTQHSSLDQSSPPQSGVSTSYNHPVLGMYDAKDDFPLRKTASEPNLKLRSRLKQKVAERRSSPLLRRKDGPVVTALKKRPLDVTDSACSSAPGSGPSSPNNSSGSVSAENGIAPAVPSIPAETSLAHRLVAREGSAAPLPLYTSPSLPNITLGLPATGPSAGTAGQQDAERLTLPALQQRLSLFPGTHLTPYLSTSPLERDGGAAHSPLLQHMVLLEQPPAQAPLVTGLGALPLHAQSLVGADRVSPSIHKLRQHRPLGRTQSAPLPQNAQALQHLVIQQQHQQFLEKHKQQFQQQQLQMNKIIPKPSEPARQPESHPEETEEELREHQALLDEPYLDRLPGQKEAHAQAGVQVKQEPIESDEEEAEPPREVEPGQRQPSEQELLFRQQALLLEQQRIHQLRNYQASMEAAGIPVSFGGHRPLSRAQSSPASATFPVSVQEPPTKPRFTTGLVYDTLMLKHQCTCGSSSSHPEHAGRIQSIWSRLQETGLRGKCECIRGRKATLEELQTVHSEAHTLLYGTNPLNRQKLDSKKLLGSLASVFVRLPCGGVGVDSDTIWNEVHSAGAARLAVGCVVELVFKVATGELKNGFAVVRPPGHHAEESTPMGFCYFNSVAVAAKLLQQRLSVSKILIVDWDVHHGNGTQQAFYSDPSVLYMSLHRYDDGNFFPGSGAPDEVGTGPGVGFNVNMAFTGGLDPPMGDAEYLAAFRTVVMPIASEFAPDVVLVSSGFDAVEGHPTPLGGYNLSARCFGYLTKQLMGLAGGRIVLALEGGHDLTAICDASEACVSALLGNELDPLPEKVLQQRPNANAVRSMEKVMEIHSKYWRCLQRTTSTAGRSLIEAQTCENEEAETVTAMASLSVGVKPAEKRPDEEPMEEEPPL
Histone deacetylase 3, sequence (O15379 whole entry, the tested form may be a part): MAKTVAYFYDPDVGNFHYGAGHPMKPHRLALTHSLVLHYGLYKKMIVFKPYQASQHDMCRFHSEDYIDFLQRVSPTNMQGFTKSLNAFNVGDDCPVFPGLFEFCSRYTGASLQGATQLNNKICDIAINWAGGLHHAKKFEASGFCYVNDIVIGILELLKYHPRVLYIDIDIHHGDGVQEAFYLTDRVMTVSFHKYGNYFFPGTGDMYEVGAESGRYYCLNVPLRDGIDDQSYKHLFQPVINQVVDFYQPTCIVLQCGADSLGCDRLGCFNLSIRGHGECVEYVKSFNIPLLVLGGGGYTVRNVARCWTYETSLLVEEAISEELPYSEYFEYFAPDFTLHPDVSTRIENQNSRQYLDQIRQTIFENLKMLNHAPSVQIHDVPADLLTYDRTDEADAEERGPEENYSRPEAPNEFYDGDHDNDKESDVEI
Histone deacetylase 7, sequence (Q8WUI4 whole entry, the tested form may be a part): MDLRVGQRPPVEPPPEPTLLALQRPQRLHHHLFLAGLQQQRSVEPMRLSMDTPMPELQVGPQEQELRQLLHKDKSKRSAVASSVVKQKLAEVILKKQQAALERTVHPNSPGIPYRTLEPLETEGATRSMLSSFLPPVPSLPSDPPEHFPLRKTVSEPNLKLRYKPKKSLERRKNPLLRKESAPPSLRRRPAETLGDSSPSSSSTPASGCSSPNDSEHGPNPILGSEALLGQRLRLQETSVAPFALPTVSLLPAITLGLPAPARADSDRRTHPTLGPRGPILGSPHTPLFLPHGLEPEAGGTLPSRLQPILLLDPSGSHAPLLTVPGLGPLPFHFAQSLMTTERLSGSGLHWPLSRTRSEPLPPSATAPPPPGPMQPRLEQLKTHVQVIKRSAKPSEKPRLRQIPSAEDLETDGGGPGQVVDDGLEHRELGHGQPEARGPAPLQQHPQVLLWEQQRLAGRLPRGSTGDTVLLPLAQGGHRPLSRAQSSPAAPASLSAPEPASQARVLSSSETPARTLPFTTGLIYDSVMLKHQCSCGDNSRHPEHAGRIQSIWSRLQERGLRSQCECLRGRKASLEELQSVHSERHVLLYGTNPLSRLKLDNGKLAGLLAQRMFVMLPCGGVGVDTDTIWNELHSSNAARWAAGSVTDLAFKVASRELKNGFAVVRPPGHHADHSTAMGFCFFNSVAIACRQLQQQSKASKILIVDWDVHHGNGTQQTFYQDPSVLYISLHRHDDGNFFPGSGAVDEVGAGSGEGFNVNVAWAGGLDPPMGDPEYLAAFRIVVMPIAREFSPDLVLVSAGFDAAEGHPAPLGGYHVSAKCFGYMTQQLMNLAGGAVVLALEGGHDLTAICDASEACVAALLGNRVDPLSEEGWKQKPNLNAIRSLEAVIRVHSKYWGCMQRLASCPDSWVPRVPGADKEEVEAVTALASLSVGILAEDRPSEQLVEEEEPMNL
Histone deacetylase 5, sequence (Q9UQL6 whole entry, the tested form may be a part): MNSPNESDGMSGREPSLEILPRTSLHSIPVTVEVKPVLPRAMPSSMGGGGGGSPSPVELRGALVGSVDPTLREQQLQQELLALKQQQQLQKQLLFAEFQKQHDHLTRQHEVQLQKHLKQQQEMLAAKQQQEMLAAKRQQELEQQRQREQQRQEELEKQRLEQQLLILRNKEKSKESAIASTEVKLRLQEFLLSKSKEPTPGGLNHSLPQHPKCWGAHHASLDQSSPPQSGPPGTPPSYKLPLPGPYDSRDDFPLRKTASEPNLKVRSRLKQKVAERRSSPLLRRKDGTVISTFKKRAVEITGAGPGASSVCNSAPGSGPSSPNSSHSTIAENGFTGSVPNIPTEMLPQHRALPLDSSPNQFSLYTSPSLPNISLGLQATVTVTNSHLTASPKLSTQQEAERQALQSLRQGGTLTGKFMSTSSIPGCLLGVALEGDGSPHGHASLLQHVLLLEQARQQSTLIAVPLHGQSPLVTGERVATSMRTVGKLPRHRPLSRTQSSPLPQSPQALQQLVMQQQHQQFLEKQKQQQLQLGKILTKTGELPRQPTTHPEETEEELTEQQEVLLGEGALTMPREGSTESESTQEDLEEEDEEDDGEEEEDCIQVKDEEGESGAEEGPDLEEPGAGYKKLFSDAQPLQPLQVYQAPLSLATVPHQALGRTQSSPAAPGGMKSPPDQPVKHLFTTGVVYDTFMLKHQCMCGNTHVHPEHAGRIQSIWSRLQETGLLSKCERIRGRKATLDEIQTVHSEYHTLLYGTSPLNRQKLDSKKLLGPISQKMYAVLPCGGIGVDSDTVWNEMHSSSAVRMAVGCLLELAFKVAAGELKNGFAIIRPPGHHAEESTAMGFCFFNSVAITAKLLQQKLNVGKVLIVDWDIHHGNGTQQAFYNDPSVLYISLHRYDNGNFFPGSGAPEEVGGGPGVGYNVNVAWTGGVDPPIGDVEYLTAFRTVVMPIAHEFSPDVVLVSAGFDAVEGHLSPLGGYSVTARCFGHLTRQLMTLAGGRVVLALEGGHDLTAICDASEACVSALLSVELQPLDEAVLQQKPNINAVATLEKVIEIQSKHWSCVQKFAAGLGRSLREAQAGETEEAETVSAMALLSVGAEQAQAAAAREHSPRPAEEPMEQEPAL
Histone deacetylase 9, sequence (Q9UKV0 whole entry, the tested form may be a part): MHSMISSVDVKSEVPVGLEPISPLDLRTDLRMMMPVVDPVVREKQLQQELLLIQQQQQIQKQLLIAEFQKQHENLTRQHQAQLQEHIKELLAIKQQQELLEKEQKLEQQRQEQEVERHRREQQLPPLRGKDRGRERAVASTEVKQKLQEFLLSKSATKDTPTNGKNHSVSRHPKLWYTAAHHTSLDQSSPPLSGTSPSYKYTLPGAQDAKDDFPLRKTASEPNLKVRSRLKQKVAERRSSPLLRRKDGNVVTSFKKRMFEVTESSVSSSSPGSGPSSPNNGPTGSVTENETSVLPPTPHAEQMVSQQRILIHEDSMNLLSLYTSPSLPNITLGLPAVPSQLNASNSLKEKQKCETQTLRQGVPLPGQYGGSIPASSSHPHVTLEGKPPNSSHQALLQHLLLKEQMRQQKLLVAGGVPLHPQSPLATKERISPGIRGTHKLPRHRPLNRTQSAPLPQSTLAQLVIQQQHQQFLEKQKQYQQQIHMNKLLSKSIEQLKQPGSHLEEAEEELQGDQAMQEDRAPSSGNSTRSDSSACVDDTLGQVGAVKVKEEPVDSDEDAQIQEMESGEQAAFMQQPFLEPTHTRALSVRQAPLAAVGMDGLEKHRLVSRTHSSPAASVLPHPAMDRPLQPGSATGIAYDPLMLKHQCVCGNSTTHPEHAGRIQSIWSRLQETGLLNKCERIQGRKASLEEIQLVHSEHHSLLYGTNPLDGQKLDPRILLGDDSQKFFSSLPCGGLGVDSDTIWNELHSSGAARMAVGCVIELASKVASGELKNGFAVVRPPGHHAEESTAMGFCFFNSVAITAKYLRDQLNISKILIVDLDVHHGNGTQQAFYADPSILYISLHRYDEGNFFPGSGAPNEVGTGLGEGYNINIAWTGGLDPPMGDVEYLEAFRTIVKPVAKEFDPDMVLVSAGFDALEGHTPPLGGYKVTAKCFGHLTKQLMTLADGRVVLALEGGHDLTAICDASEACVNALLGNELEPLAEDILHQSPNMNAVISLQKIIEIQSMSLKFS

SMILES	Activity (NCI-H1975 [1])	GI50 (A549)	GI50 (HCT-116)	GI50 (NCI-H1975 [2])	IC50 (Histone deacetylase)	IC50 [3]	IC50 (Histone deacetylase 1)	IC50 (Histone deacetylase 3)	IC50 (Histone deacetylase 4)	IC50 (Histone deacetylase 5)	IC50 (Histone deacetylase 7)	IC50 (Histone deacetylase 9)	IC50 (Histone deacetylase 11)	IC50 [4]	inhibition [5]	inhibition [6]	inhibition [7]	inhibition [8]	inhibition [9]	Activity (NCI-H1975 [10])	other results
CC(C)c1cc(C(=O)N(C)c2ccc(NC(=O)CCCCCCC(=O)NO)cc2)c(O)cc1O	Active	770 nM	830 nM	690 nM	195 nM	153 nM	1310 nM	2060 nM	> 10000 nM	7860 nM	> 10000 nM	> 10000 nM	3610 nM	> 10000 nM	Active	Active	Active	Active	Active	Active	Activity (NCI-H1975 [11]): Active; Activity (NCI-H1975 [12]): Active; Activity (NCI-H1975 [13]): Active; Activity (NCI-H1975 [14]): Active; inhibition (NCI-H1975 [15]): Active
CC(C)c1cc(C(=O)N(C)c2ccc(NC(=O)CCCCCCCC(=O)NO)cc2)c(O)cc1O	Active	440 nM	1060 nM	400 nM	361 nM	77.2 nM	6060 nM	1440 nM	> 10000 nM	5410 nM	6400 nM	> 10000 nM	1890 nM	> 10000 nM	Active	Active	Active	Active	Active	Active	Activity (NCI-H1975 [11]): Active; Activity (NCI-H1975 [12]): Active; Activity (NCI-H1975 [13]): Active; Activity (NCI-H1975 [14]): Active; inhibition (NCI-H1975 [15]): Active
